Data as given in ChEMBL document CHEMBL1123352, “Anticonvulsant activity of 2- and 3-aminobenzanilides” (J Med Chem, 1986).
“And” between values parts separate entries of the source, which are not always exact repeats. Equal entries are not always repeated. The source made the active and inactive calls. The calls are words filed in the database; no cut-off is given here.

Legend:
Mus musculus [1] = assay: Compound was tested for toxicity by rotarod assay method in mice after intraperitoneal administration after 4 hours at 600 mg/kg; no activity; format: organism-based; set-up: dose 600 mg/kg, route intraperitoneal; details: in vivo, ip
Mus musculus [2] = assay: Anticonvulsant activity against subcutaneous pentylenetetrazole induced convulsions in mice 30 min after ip administration of 600 mg/kg.; format: functional, organism-based; set-up: dose 600 mg/kg
How it was run: (§1)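 Male Carworth Farms No. 1 mice were dosed ip with compound in 30% PEG 400, at 30–600 mg/kg, and read at 30 min and 4 h. Pentylenetetrazole was given at 85 mg/kg as a 0.5% solution sc in the posterior midline. Protection meant no single episode of clonic spasms lasting at least 5 s over a 30-min observation.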

Mus musculus [3] = assay: Anticonvulsant activity against subcutaneous pentylenetetrazole induced convulsions in mice 4 hr after ip administration of 600 mg/kg.; format: functional, organism-based; set-up: dose 600 mg/kg; how it was run: as §1
Mus musculus [4] = assay: Compound was tested for toxicity by rotarod assay method in mice 30 min after ip administration of 600 mg/kg; no activity; format: organism-based; set-up: dose 600 mg/kg, route intraperitoneal; details: in vivo, 0.5 h
Mus musculus [5] = assay: Anticonvulsant activity against maximal electroshock (MES)-induced seizures in mice 4 hours after ip administration of 300 mg/kg; A=Active; format: functional, organism-based; set-up: dose 300 mg/kg
How it was run: (§2)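 Male Carworth Farms No. 1 mice were dosed ip with compound in 30% polyethylene glycol 400, at 30, 100 and 300 mg/kg and sometimes 600 mg/kg, and tested 30 min and 4 h later. A drop of 0.9% saline went in the eye, then 60-cycle AC at 50 mA was given for 0.2 s via corneal electrodes. Protection meant abolition of hind limb tonic extension.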

Mus musculus [6] = assay: Anticonvulsant activity against maximal electroshock (MES) induced seizures in mice 30 minutes after ip administration of 600 mg/kg; A=Active; format: functional, organism-based; set-up: dose 600 mg/kg; how it was run: as §2
[7] = Protective index measured as the ratio between TD50 and ED50; format: ADME
Mus musculus [8] = assay: (§3) Compound for toxicity by rotarod assay method in mice after administration; format: organism-based; details: in vivo
How it was run: (§4)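 Neurologic deficit was tested in male Carworth Farms No. 1 mice 30 min and 4 h after ip dosing in 30% PEG 400, at 30–600 mg/kg. Each mouse was placed on a 1-in.-diameter knurled plastic rod turning at 6 rpm. Toxicity meant failing to stay on the rod for 1 min.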

Mus musculus [9] = assay: Compound was tested for toxicity by rotarod assay method in mice 4 hours after ip administration of 600 mg/kg; A=Active; format: organism-based; set-up: dose 600 mg/kg, route intraperitoneal; details: in vivo
Mus musculus [10] = assay: Anticonvulsant activity against sc pentylenetetrazole-induced convulsions in mice 30 minutes after ip administration of 300 mg/kg; A=Active; format: functional, organism-based; set-up: dose 300 mg/kg; how it was run: as §1
Mus musculus [11] = assay: Anticonvulsant activity against maximal electroshock (MES) induced seizures in mice 4 hours after ip administration of 600 mg/kg; A=Active; format: functional, organism-based; set-up: dose 600 mg/kg; how it was run: as §2
Mus musculus [12] = assay: Anticonvulsant activity against sc pentylenetetrazole-induced convulsions in mice 4 hr after ip administration of 600 mg/kg; A=Active; format: functional, organism-based; set-up: dose 600 mg/kg; how it was run: as §1
Mus musculus [13] = assay: Anticonvulsant activity against maximal electroshock (MES) induced seizures in mice 30 minutes after ip administration of 100 mg/kg; A=Active; format: functional, organism-based; set-up: dose 100 mg/kg; how it was run: as §2
Mus musculus [14] = assay: Compound was tested for toxicity by rotarod assay method in mice 30 min after ip administration of 300 mg/kg; A=Active; format: organism-based; set-up: dose 300 mg/kg, route intraperitoneal; details: in vivo, 0.5 h
Mus musculus [15] = assay: Compound for anticonvulsant activity against maximal electroshock (MES)-induced seizures in mice after administration; format: functional; how it was run: as §2
Mus musculus [16] = assay: Compound for anticonvulsant activity against subcutaneous pentylenetetrazole-induced convulsions in mice after administration; format: functional; details: sc; how it was run: as §1
Mus musculus [17] = assay: Compound was tested for toxicity by rotarod assay method in mice after intraperitoneal administration after 4 hours; A=Active; format: organism-based; details: in vivo, ip
Mus musculus [18] = assay: Anticonvulsant activity against maximal electroshock (MES) induced seizures in mice 30 minutes after ip administration of 300 mg/kg; A=Active; format: functional, organism-based; set-up: dose 300 mg/kg; how it was run: as §2
Mus musculus [19] = assay: Compound was tested for toxicity by rotarod assay method in mice 4 hours after ip administration of 600 mg/kg; NA=No activity; format: organism-based; set-up: dose 600 mg/kg, route intraperitoneal; details: in vivo
Mus musculus [20] = assay: Anticonvulsant activity against sc pentylenetetrazole induced convulsions in mice 30 minutes after ip administration of 600 mg/kg; A=Active; format: functional, organism-based; set-up: dose 600 mg/kg; how it was run: as §1
Mus musculus [21] = assay: Compound was tested for toxicity by rotarod assay method in mice 30 min after ip administration of 600 mg/kg; No activity; format: organism-based; set-up: dose 600 mg/kg, route intraperitoneal; details: in vivo, 0.5 h
Mus musculus [22] = assay: Anticonvulsant activity against maximal electroshock (MES) induced seizures in mice 4 hours after ip administration of 600 mg/kg.; format: functional, organism-based; set-up: dose 600 mg/kg; how it was run: as §2
Mus musculus [23] = species on record: Mus musculus; assay: Anticonvulsant activity against maximal electroshock (MES)-induced seizures in mice; format: functional; how it was run: as §2
Mus musculus [24] = assay: Anticonvulsant activity against maximal electroshock (MES) induced seizures in mice 30 minutes after ip administration of 30 mg/kg; A=Active; format: functional, organism-based; set-up: dose 30 mg/kg; how it was run: as §2
Mus musculus [25] = assay: Compound was tested for toxicity by rotarod assay method in mice 30 min after ip administration of 600 mg/kg; A=Active; format: organism-based; set-up: dose 600 mg/kg, route intraperitoneal; details: in vivo, 0.5 h
Mus musculus [26] = assay: Anticonvulsant activity against maximal electroshock (MES) induced seizures in mice 4 hours after ip administration of 100 mg/kg; A=Active; format: functional, organism-based; set-up: dose 100 mg/kg; how it was run: as §2
[27] = as §3; format: organism-based; details: mouse, in vivo; how it was run: as §4
Mus musculus [28] = assay: Anticonvulsant activity against maximal electroshock (MES) induced seizures in mice 4 hours after ip administration of 300 mg/kg; A=Active; format: functional, organism-based; set-up: dose 300 mg/kg; how it was run: as §2
Mus musculus [29] = assay: Anticonvulsant activity against subcutaneous pentylenetetrazole induced convulsions in mice 4 hours after ip administration of 600 mg/kg; NA=No activity; format: functional, organism-based; set-up: dose 600 mg/kg; how it was run: as §1
Mus musculus [30] = assay: Anticonvulsant activity against sc pentylenetetrazole-induced convulsions in mice 30 minutes after ip administration of 300 mg/kg; Active; format: functional, organism-based; set-up: dose 300 mg/kg; how it was run: as §1
Mus musculus [31] = assay: Compound was tested for toxicity by rotarod assay method in mice 30 min after ip administration of 300 mg/kg; Active; format: organism-based; set-up: dose 300 mg/kg, route intraperitoneal; details: in vivo, 0.5 h
Mus musculus [32] = assay: Anticonvulsant activity against maximal electroshock (MES) induced seizures in mice […] after ip administration of 600 mg/kg; NA=No activity; format: functional, organism-based; set-up: dose 600 mg/kg; how it was run: as §2
Mus musculus [33] = assay: Compound was tested for toxicity by rotarod assay method in mice after intraperitoneal administration after 4 hours; format: functional, organism-based; how it was run: as §4
Mus musculus [34] = assay: Compound was tested for toxicity by rotarod assay method in mice after intraperitoneal administration after 30 minutes; format: functional, organism-based; how it was run: as §4
Mus musculus [35] = assay: Anticonvulsant activity against subcutaneous pentylenetetrazole induced convulsions in mice after intraperitoneal administration after 4 hr at 600 mg/kg; NA=No activity; format: functional, organism-based; set-up: dose 600 mg/kg; how it was run: as §1
Mus musculus [36] = assay: Anticonvulsant activity against sc pentylenetetrazole induced convulsions in mice 4 hr after ip administration of 600 mg/kg; A=Active; format: functional, organism-based; set-up: dose 600 mg/kg; how it was run: as §1

Cc1cccc(C(C)C)c1NC(=O)c1cccc(N)c1
Toxicity (Mus musculus [1]): Not Active
Anticonvulsant activity (Mus musculus [2]): inactive
Anticonvulsant activity (Mus musculus [3]): inactive
Toxicity (Mus musculus [4]): Not Active
Anticonvulsant activity (Mus musculus [5]): Active
Anticonvulsant activity (Mus musculus [6]): Active

CC(NC(=O)c1ccc(N)cc1)c1ccccc1 (configuration not stated)
PI [7]: 9.5 and 4.1
TD50 (Mus musculus [8]): 170.78 mg/kg

Cc1cccc(NC(=O)c2cccc(N)c2)c1
Toxicity (Mus musculus [9]): Active
Anticonvulsant activity (Mus musculus [10]): Active
Anticonvulsant activity (Mus musculus [11]): Active
Anticonvulsant activity (Mus musculus [12]): Active
Anticonvulsant activity (Mus musculus [13]): Active
Toxicity (Mus musculus [14]): Active

CCCC(CCC)C(=O)O [VALPROIC ACID]
ED50 (Mus musculus [15]): 272 mg/kg
ED50 (Mus musculus [16]): 149 mg/kg

CC(C)c1ccccc1NC(=O)c1cccc(N)c1
Toxicity (Mus musculus [17]): Active
Anticonvulsant activity (Mus musculus [2]): inactive
Anticonvulsant activity (Mus musculus [3]): inactive
Anticonvulsant activity (Mus musculus [11]): Active
Anticonvulsant activity (Mus musculus [18]): Active
Toxicity (Mus musculus [14]): Active

Cc1ccc(NC(=O)c2cccc(N)c2)cc1C
Toxicity (Mus musculus [19]): Not Active
Anticonvulsant activity (Mus musculus [3]): inactive
Anticonvulsant activity (Mus musculus [20]): Active
Toxicity (Mus musculus [21]): Not Active
Anticonvulsant activity (Mus musculus [22]): inactive
Anticonvulsant activity (Mus musculus [6]): Active

Cc1cccc(C)c1NC(=O)c1cccc(N)c1
ED50 (Mus musculus [23]): 13.5 mg/kg
Toxicity (Mus musculus [9]): Active
Anticonvulsant activity (Mus musculus [24]): Active
Toxicity (Mus musculus [25]): Active
Anticonvulsant activity (Mus musculus [2]): inactive
Anticonvulsant activity (Mus musculus [3]): inactive
selectivity ratio ([7]; read-out: PI): 21.1
Anticonvulsant activity (Mus musculus [26]): Active
TD50 [27]: 285 mg/kg

Cc1ccccc1NC(=O)c1cccc(N)c1
ED50 (Mus musculus [23]): 44.7 mg/kg
Toxicity (Mus musculus [9]): Active
Anticonvulsant activity (Mus musculus [10]): Active
Anticonvulsant activity (Mus musculus [3]): inactive
Anticonvulsant activity (Mus musculus [28]): Active
Anticonvulsant activity (Mus musculus [13]): Active
Toxicity (Mus musculus [14]): Active
TD50 [27]: 109 mg/kg

Nc1ccccc1C(=O)Nc1ccccc1
Toxicity (Mus musculus [19]): Not Active
Toxicity (Mus musculus [25]): Active
Anticonvulsant activity (Mus musculus [2]): inactive
Anticonvulsant activity (Mus musculus [29]): inactive
Anticonvulsant activity (Mus musculus [18]): Active
Anticonvulsant activity (Mus musculus [22]): inactive

Cc1cccc(C)c1NC(=O)c1ccccc1N
Toxicity (Mus musculus [19]): Not Active
Anticonvulsant activity (Mus musculus [30]): Active
Anticonvulsant activity (Mus musculus [3]): inactive
Toxicity (Mus musculus [31]): Active
Anticonvulsant activity (Mus musculus [11]): Active
Anticonvulsant activity (Mus musculus [18]): Active

Cc1cccc(NC(=O)c2ccccc2N)c1C
Anticonvulsant activity (Mus musculus [32]): inactive
Toxicity (Mus musculus [19]): Not Active
Toxicity (Mus musculus [25]): Active
Anticonvulsant activity (Mus musculus [3]): inactive
Anticonvulsant activity (Mus musculus [20]): Active
Anticonvulsant activity (Mus musculus [22]): inactive

Cc1cccc(NC(=O)c2cccc(N)c2)c1C
Toxicity (Mus musculus [33]): inactive
Anticonvulsant activity (Mus musculus [2]): inactive
Anticonvulsant activity (Mus musculus [3]): inactive
Anticonvulsant activity (Mus musculus [22]): inactive
Toxicity (Mus musculus [34]): inactive
Anticonvulsant activity (Mus musculus [6]): Active

CCc1cccc(C(C)C)c1NC(=O)c1cccc(N)c1
Toxicity (Mus musculus [1]): Not Active
Anticonvulsant activity (Mus musculus [2]): inactive
Anticonvulsant activity (Mus musculus [3]): inactive
Anticonvulsant activity (Mus musculus [11]): Active
Anticonvulsant activity (Mus musculus [18]): Active
Toxicity (Mus musculus [4]): Not Active

Cc1ccccc1NC(=O)c1ccccc1N
Toxicity (Mus musculus [19]): Not Active
Toxicity (Mus musculus [31]): Active
Anticonvulsant activity (Mus musculus [11]): Active
Anticonvulsant activity (Mus musculus [20]): Active
Anticonvulsant activity (Mus musculus [35]): inactive
Anticonvulsant activity (Mus musculus [18]): Active

Nc1cccc(C(=O)Nc2ccccc2)c1
Toxicity (Mus musculus [9]): Active
Anticonvulsant activity (Mus musculus [10]): Active
Anticonvulsant activity (Mus musculus [36]): Active
Anticonvulsant activity (Mus musculus [28]): Active
Anticonvulsant activity (Mus musculus [13]): Active
Toxicity (Mus musculus [14]): Active
